Source: ChEMBL document CHEMBL1137695, “Towards an efficient prodrug of the alkylating metabolite monomethyltriazene: synthesis and stability of N-acylamino acid derivatives of triazenes” (Eur J Med Chem, 2009)

What was measured:
[1] = Stability in phosphate buffer assessed as half life at pH 7.7 by HPLC; type: physicochemical
How it was run: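 Incubation at 37 °C in 0.066 M pH 7.7 isotonic phosphate buffer. Samples injected directly onto HPLC (acetonitrile:water 20:80 to 50:50, detection 290 nm). Half-life calculated from decline in substrate concentration; mean of at least 2 determinations ± SD.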

[2] = Stability in 80% human plasma assessed as half life by HPLC; type: ADME, cell-free
How it was run: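 Plasma pooled from seven healthy donors, stored at −18 °C. Incubation at 37 °C in 80% plasma diluted with 0.066 M pH 7.4 isotonic phosphate buffer. Aliquots taken over time, diluted with acetonitrile, centrifuged, supernatant analysed by HPLC at 290 nm. t1/2 fitted from substrate loss; mean of at least 3 determinations ± SD.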

[3] = Octanol-phosphate buffer partition coefficient at pH 7.4 by HPLC; type: physicochemical
How it was run: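 Octanol and pH 7.4 phosphate buffer, each pre-saturated with the other, at 25 °C. Compound dissolved in octanol, then shaken with buffer for 30 min to equilibrium. Each phase analysed separately by HPLC (acetonitrile:water 20:80 to 50:50, 290 nm). P taken as ratio of octanol to buffer peak areas. Mean of at least 3 determinations ± SD.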

| Structure (SMILES) | half-life [1] [h] | half-life [2] [h] | logD [3] |
| --- | --- | --- | --- |
| CC(=O)NCC(=O)N(C)/N=N/c1ccc(C#N)cc1 | 7.6 | 1.2 | 1.1 |
| CC(=O)N[C@@H](C)C(=O)N(C)/N=N/c1ccc(Br)cc1 | 25.5 | 5.7 | 2.8 |
| CCC(=O)N[C@@H](C)C(=O)N(C)/N=N/c1ccc(C#N)cc1 | 10.1 | 1.3 | 1.87 |
| CCCC(=O)N[C@@H](C)C(=O)N(C)/N=N/c1ccc(C#N)cc1 | 9.1 | 1.1 | 2.28 |
| CC(=O)N[C@@H](C)C(=O)N(C)/N=N/c1ccc(C)cc1 | 46.5 | 15.1 | 2.45 |
| C[C@H](NC(=O)c1ccccc1)C(=O)N(C)/N=N/c1ccc(C#N)cc1 | 9.2 | 1.6 | 3.04 |
| CC(=O)N[C@@H](C)C(=O)N(C)/N=N/c1ccc(C(C)=O)cc1 | 13.9 | 2.3 | 1.51 |
| CC(=O)N[C@@H](C)C(=O)N(C)/N=N/c1ccc(C(N)=O)cc1 | 18.4 | 7.6 | 0.69 |
| CC(=O)N[C@@H](C)C(=O)N(C)/N=N/c1ccc(C#N)cc1 | 9.8 | 1 | 1.41 |
| CC(=O)N[C@H](C(=O)N(C)/N=N/c1ccc(C#N)cc1)C(C)C | 84.3 | 5.7 | 2.18 |
| CCOC(=O)c1ccc(/N=N/N(C)C(=O)[C@H](C)NC(C)=O)cc1 | 15.7 | 4.6 | 2.52 |
| CC(=O)N[C@@H](Cc1ccccc1)C(=O)N(C)/N=N/c1ccc(C#N)cc1 | 13.9 | 2.4 | 2.76 |
